Laboratory results: ChEMBL document CHEMBL1152649, “Synthesis, cytotoxicity and human telomerase inhibition activities of a series of 1,2-heteroannelated anthraquinones and anthra[1,2-d]imidazole-6,11-dione homologues” (2009)

Tested on: MDA-MB-468
Assay: Growth inhibition of human MDA-MB-468 cells
Type: functional
Method in brief: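 NCI 60 cancer cell line screen run per the Developmental Therapeutics Program protocol. Dose–response curves were plotted against log10 drug concentration for each cell line within its subpanel, and mean graph midpoint values were calculated.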

In the case of CCc1nc2ccc3c(c2[nH]1)C(=O)c1ccccc1C3=O, the GI50 is reported as 8.29 µM, the TGI is reported as > 100 µM and the CC50 (read-out: LC50 (the source's name)) is reported as > 100 µM.
